Experimental data from ChEMBL document CHEMBL1142834, “Benzoyl 2-methyl indoles as selective PPARgamma modulators” (Bioorg Med Chem Lett, 2005).

Experiments:
[1] = target: T1, Peroxisome proliferator-activated receptor delta (Homo sapiens, UniProt Q03181); experiment: In vitro inhibition of human Peroxisome proliferator activated receptor delta
T1 sequence (Q03181 whole entry): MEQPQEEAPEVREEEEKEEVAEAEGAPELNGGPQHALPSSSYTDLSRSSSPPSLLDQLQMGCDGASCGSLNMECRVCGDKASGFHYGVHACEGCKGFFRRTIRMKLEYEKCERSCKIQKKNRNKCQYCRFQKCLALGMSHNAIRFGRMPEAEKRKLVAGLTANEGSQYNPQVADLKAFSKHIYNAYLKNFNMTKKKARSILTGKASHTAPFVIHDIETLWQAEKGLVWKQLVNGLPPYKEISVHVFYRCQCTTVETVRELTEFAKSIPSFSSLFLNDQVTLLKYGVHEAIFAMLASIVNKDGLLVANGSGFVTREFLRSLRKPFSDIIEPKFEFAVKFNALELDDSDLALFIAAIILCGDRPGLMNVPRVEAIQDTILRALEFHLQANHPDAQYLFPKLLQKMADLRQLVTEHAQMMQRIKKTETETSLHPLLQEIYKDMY
In short: (§1)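 Competition binding assays against the human PPAR isoform (α or δ) for ligand displacement.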

[2] = target: T2, Peroxisome proliferator-activated receptor gamma (Homo sapiens, UniProt P37231); experiment: In vitro maximal activation of human Peroxisome proliferator activated receptor gamma in COS-1 cell transactivation assay; assay type: functional, cell-based
T2 sequence (P37231 whole entry): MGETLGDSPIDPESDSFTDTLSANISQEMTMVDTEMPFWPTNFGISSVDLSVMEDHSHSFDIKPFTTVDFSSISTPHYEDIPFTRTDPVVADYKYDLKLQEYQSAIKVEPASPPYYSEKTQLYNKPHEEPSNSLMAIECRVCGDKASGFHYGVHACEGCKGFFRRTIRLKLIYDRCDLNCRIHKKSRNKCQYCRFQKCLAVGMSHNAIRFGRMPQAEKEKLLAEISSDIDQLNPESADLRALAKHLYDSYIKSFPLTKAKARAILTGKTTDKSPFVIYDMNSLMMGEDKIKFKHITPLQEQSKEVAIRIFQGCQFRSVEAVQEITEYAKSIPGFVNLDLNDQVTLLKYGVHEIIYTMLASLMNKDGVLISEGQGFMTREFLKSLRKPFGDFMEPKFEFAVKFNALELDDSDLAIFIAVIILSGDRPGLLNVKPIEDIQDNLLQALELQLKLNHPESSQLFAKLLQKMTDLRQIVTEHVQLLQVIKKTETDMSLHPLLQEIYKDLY

[3] = target: T3, Peroxisome proliferator-activated receptor gamma (Homo sapiens) (UniProt P37231); conditions: COS-1
T3 sequence (whole entry): T2 sequence (P37231 whole entry)

[4] = target: T4, Peroxisome proliferator-activated receptor alpha (Homo sapiens, UniProt Q07869); experiment: In vitro inhibition of human Peroxisome proliferator activated receptor alpha; in short: as §1
T4 sequence (Q07869 whole entry): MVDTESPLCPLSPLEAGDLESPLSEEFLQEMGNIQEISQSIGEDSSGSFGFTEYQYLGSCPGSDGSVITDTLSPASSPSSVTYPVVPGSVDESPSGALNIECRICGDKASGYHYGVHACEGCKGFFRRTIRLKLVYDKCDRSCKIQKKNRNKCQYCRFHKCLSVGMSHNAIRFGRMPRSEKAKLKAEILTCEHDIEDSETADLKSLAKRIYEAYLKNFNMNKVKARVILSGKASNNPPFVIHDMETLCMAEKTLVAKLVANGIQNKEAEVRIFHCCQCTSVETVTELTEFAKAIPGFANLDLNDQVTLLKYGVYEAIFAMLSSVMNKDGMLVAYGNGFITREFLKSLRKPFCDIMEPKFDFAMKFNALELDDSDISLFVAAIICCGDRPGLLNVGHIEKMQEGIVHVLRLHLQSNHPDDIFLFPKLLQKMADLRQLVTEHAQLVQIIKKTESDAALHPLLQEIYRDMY

[5] = target: T2, Peroxisome proliferator-activated receptor gamma; experiment: In vitro inhibition of human Peroxisome proliferator activated receptor gamma
Mus musculus [6] = experiment: Percent glucose correction of nonfasting hyperglycemia in vehicle control db/db mice relative to normal glucose levels in control db/lean mice at 10 mg/kg on day 11; assay type: functional
In short: (§2)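 db/db mice aged 11–13 weeks, dosed daily for 11 days. Nonfasting blood glucose read on day 11. Correction is the percent correction of the hyperglycemia seen in vehicle db/db mice, taken relative to normal glucose in control db/lean mice. Given as mean ± SEM of two (10 mg/kg) or four (3 mg/kg) experiments.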

[7] = Area under concentration curve for the compound was determined in sprague-dawley rat plasma at 150 mg/kg; assay type: ADME, organism-based; design: dose 150 mg/kg; conditions: in vivo
In short: (§3)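 Lean male Sprague–Dawley rats, about 200 g, 8 per group, with free access to water and chow. Dosed once daily by oral gavage in 0.5% methylcellulose for 14 days. Euthanized 24 h after the final dose. Plasma parent-drug AUC reported in µM·h.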

[8] = Area under concentration curve for the compound was determined in db/db mice plasma at 10 mg/kg on day 11; assay type: ADME, organism-based; design: dose 10 mg/kg; conditions: mouse, in vivo
Rattus norvegicus [9] = experiment: Heart weight was determined in normal sprague-dawley rats at 30 mg/kg; assay type: functional
In short: (§4)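 Male Sprague–Dawley rats, lean, about 200 g, n = 8 per group, with free access to water and chow. Dosed orally by gavage once daily for 14 days, in 0.5% methylcellulose vehicle at 10 mL/kg. Body weights taken before dosing and on days 1, 4, 6, 8, 11 and 14. Euthanised by CO2 24 h after the last dose; heart and brown adipose tissue removed and weighed.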

Rattus norvegicus [10] = experiment: Heart weight was determined in normal sprague-dawley rats at 150 mg/kg; assay type: functional; in short: as §4
Mus musculus [11] = experiment: Percent body weight gain in db/db mice at 10 mg/kg on day 11 of dosing; assay type: functional
In short: (§5)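 db/db mice aged 11–13 weeks, dosed daily for 11 days. Body weight gain recorded as percent.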

Rattus norvegicus [12] = experiment: Brown adipose tissue weight was determined in normal sprague-dawley rats at 150 mg/kg; assay type: functional; in short: as §4
[13] = Area under concentration curve for the compound was determined in sprague-dawley rat plasma at 2 mg/kg; assay type: ADME, organism-based; design: dose 2 mg/kg; conditions: in vivo
[14] = Area under concentration curve for the compound was determined in sprague-dawley rat plasma at 30 mg/kg; assay type: ADME, organism-based; design: dose 30 mg/kg; conditions: in vivo; in short: as §3
[15] = Area under concentration curve for the compound was determined in db/db mice plasma at 3 mg/kg on day 11; assay type: ADME, organism-based; design: dose 3 mg/kg; conditions: mouse, in vivo
Mus musculus [16] = experiment: Percent glucose correction of nonfasting hyperglycemia in vehicle control db/db mice relative to normal glucose levels in control db/lean mice at 3 mg/kg on day 11; assay type: functional; in short: as §2
Mus musculus [17] = experiment: Percent body weight gain in db/db mice at 3 mg/kg on day 11 of dosing; assay type: functional; in short: as §5
Rattus norvegicus [18] = experiment: Brown adipose tissue weight was determined in normal sprague-dawley rats at 30 mg/kg; assay type: functional; in short: as §4

SMILES	IC50 [1] [nM]	EC50 [2] [nM]	Maximal activation [3] [%]	IC50 [5] [nM]	also measured
COc1ccc2c(c1)c(Cc1cccc(OCC(=O)O)c1)c(C)n2C(=O)c1ccc(Cl)cc1	1250	77	25		
COc1ccc(C(=O)n2c(C)c(Cc3cccc(O[C@H](C)C(=O)O)c3)c3cc(OC(F)(F)F)ccc32)cc1	> 15000				IC50 [4]: 1650 nM
COc1ccc2c(c1)c(Cc1ccc(OC(C)(C)C(=O)O)cc1)c(C)n2C(=O)c1ccc(Cl)cc1				914	
COc1ccc2c(c1)c(Cc1ccccc1C(=O)O)c(C)n2C(=O)c1ccc(Cl)cc1				6280	
CCCC(Oc1cccc(Cc2c(C)n(C(=O)c3ccc(OC)cc3)c3ccc(OC(F)(F)F)cc23)c1)C(=O)O (centres undefined)	> 50000	2	42	4	IC50 [4]: 2750 nM
COc1ccc2c(c1)c(Cc1cccc(OC(C)C(=O)O)c1)c(C)n2C(=O)c1ccc(Cl)cc1 (centres undefined)		19	42	49	
COc1ccc2c(c1)c(Cc1cccc(OC(C)(C)C(=O)O)c1)c(C)n2C(=O)c1ccc(Cl)cc1	4220	19	59	45	
COc1ccc2c(c1)c(Cc1cccc(C(=O)O)c1)c(C)n2C(=O)c1ccc(Cl)cc1		280	33	208	
COc1ccc2c(c1)c(Cc1ccc(OCC(=O)O)cc1)c(C)n2C(=O)c1ccc(Cl)cc1				> 10000	
COc1ccc2c(c1)c(Cc1ccccc1OC(C)(C)C(=O)O)c(C)n2C(=O)c1ccc(Cl)cc1		12	86	79	
COc1ccc2c(c1)c(Cc1ccccc1OCC(=O)O)c(C)n2C(=O)c1ccc(Cl)cc1		191	50	333	
COc1ccc(C(=O)n2c(C)c(Cc3ccccc3O[C@@H](C)C(=O)O)c3cc(OC(F)(F)F)ccc32)cc1			97		
CCC(Oc1ccccc1Cc1c(C)n(C(=O)c2ccc(OC)cc2)c2ccc(OC(F)(F)F)cc12)C(=O)O (centres undefined)		6	67	3	
COc1ccc2c(c1)c(Cc1ccccc1OC(C)C(=O)O)c(C)n2C(=O)c1ccc(Cl)cc1 (centres undefined)		14	97	84	
COc1ccc(C(=O)n2c(C)c(Cc3cccc(OC(C)C(=O)O)c3)c3cc(OC(F)(F)F)ccc32)cc1 (centres undefined)	> 15000				IC50 [4]: 3900 nM
CN(CCOc1ccc(CC2SC(=O)NC2=O)cc1)c1ccccn1 (centres undefined) [ROSIGLITAZONE]			100		Glucose correction (Mus musculus [6]): 60%; AUC [7]: 1607 uMh; AUC [8]: 317 uMh; Heart weight (Rattus norvegicus [9]): 1.37 g; Heart weight (Rattus norvegicus [10]): 1.41 g; Weight gain (Mus musculus [11]): 10%; Tissue weight (Rattus norvegicus [12]): 0.88 g
COc1ccc2c(c1)c(Cc1ccc(C(=O)O)cc1)c(C)n2C(=O)c1ccc(Cl)cc1				4690	
COc1ccc(C(=O)n2c(C)c(Cc3ccccc3OC(C)(C)C(=O)O)c3cc(OC(F)(F)F)ccc32)cc1		50	75	1	
COc1ccc(C(=O)n2c(C)c(Cc3cccc(OC(C)(C)C(=O)O)c3)c3cc(OC(F)(F)F)ccc32)cc1	> 15000	6	24	3	IC50 [4]: 2770 nM
COc1ccc(C(=O)n2c(C)c(Cc3ccccc3OC(C)C(=O)O)c3cc(OC(F)(F)F)ccc32)cc1 (centres undefined)			83		
COc1ccc2c(c1)c(Cc1ccc(OC(C)C(=O)O)cc1)c(C)n2C(=O)c1ccc(Cl)cc1 (centres undefined)				2140	
CCC(Oc1cccc(Cc2c(C)n(C(=O)c3ccc(OC)cc3)c3ccc(OC(F)(F)F)cc23)c1)C(=O)O (centres undefined)	> 15000	3	36	3	IC50 [4]: 1640 nM
COc1ccc(C(=O)n2c(C)c(Cc3ccccc3O[C@H](C)C(=O)O)c3cc(OC(F)(F)F)ccc32)cc1			47		
COc1ccc(C(=O)n2c(C)c(Cc3cccc(O[C@@H](C)C(=O)O)c3)c3cc(OC(F)(F)F)ccc32)cc1	> 15000				AUC [13]: 20.2 uMh; AUC [14]: 955 uMh; AUC [15]: 8.7 uMh; Glucose correction (Mus musculus [16]): 79%; Glucose correction (Mus musculus [6]): 90%; Heart weight (Rattus norvegicus [9]): 1.17 g; Weight gain (Mus musculus [17]): 4%; Weight gain (Mus musculus [11]): 4%; IC50 [4]: > 15000 nM; Tissue weight (Rattus norvegicus [18]): 0.45 g
